Data on twelve compounds can be found in ChEMBL document CHEMBL5126498, “Peptidomimetic nitrile warheads as SARS-CoV-2 3CL protease inhibitors” (RSC Med Chem, 2021).

Broadly, the pEC50 is the EC50 on a negative log10 scale, so that one unit is a factor of ten. As a reminder, the CC50 is the concentration giving 50% cytotoxicity. One may read the inhibition as the relative decrease from the control value, in per cent. As a reminder, the pIC50 is −log10 of the IC50, conventionally taken in molar units.

Data set [1] concerns SARS-CoV-2. Description: Antiviral activity against SARS-CoV-2 infected in African Green monkey Vero E6 cells assessed as reduction in viral plaques by plaque reduction assay. Type of data set: functional, organism-based. Particulars: Severe acute respiratory syndrome coronavirus 2, Vero C1008.
In data set [2] the test system is SARS-CoV-2. As to the kind of experiment: Antiviral activity against SARS-CoV-2 infected in African Green monkey Vero E6 cells assessed as reduction in viral plaques in presence of efflux inhibitor CP-100356 by plaque reduction assay. Type of data set: functional, organism-based. Particulars: Severe acute respiratory syndrome coronavirus 2, Vero C1008.
A short description of data set [3]: Cytotoxicity against African Green monkey Vero E6 cells assessed as reduction in cell viability by CellTiter-Glo assay. Particulars: chlorocebus sabaeus. Type of data set: toxicity, cell-based, Vero C1008. In short, it runs like this:
(§1)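 Vero E6 or A549 cells were seeded at 1×10^4/well and left overnight. Compounds were added at final 50 and 200 μM in 0.5% DMSO for 24 h. Read-out was CellTiter-Glo luminescence, with viability calculated relative to 0.5% DMSO-treated cells. Quadruplicate wells were run in one experiment, and CC50 was interpolated where possible.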
A general note: ATP-based viability assays read luminescence as a measure of living cells.

Data set [4] is described as follows: Cytotoxicity against human A549 cells assessed as reduction in cell viability by CellTiter-Glo assay. Type of data set: toxicity, cell-based. In a few lines: as §1
Data set [5] in a line: Cytotoxicity against African Green monkey Vero E6 cells assessed as reduction in cell viability by CCK-8 assay. Particulars: chlorocebus sabaeus. Type of data set: toxicity, cell-based, Vero C1008. In a few lines:
(§2)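 Vero E6 or A549 cells were seeded at 1×10^4/well and left overnight. Compounds were added at final 50 and 200 μM in 0.5% DMSO for 24 h. CCK-8 absorbance was read at 450 nm, and viability was calculated relative to 0.5% DMSO-treated cells. Quadruplicate wells were run in one experiment, and CC50 was interpolated where possible.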
(In general: Tetrazolium dyes change colour on reduction, which living cells bring about.)

Data set [6] in a line: Cytotoxicity against human A549 cells assessed as reduction in cell viability by CCK-8 assay. Type of data set: toxicity, cell-based. In a few lines:
as §2

For data set [7], the target named is T1, Cathepsin B (Homo sapiens, UniProt P07858). Description: Inhibition of human cathepsin B at 1 uM relative to control.
For data set [8], the target named is T2, Cathepsin S (Homo sapiens, UniProt P25774). Description: Inhibition of human cathepsin S at 1 uM relative to control. In a few lines: (§3)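 Human cathepsin S fluorometric kit assay, with compound incubated 30 min at room temperature at final 1% DMSO. […] Enzyme-control and test slopes were obtained by linear regression, and % relative inhibition was calculated per kit.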
Target sequence in this assay (P25774 115-331 limits assumed): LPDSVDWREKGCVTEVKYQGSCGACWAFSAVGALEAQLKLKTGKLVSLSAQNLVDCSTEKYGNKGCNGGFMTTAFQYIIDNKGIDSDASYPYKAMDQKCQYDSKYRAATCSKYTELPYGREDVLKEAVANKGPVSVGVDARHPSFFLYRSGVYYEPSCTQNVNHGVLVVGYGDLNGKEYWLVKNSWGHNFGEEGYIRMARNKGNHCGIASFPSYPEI

Data set [9] concerns the target T3, Procathepsin L (Homo sapiens, UniProt P07711). Description: Inhibition of human cathepsin L at 1 uM relative to control.
Target sequence in this assay (P07711 114-333 limits assumed): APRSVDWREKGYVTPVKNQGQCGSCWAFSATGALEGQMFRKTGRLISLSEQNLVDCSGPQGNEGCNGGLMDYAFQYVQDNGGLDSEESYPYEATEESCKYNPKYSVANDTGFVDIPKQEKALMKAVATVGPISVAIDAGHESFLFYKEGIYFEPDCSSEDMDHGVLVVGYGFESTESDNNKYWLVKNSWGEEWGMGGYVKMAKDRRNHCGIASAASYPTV
For data set [10], the target named is Replicase polyprotein 1ab (Severe acute respiratory syndrome coronavirus 2, UniProt P0DTD1). As to the kind of experiment: Inhibition of SARS-CoV-2 3CL protease by FRET assay.
The nature of data set [11]: Selectivity ratio, ratio of IC50 for inhibition of human cathepsin B to IC50 for inhibition of SARS-CoV-2 3CL protease.
For data set [12], the target named is T3, Procathepsin L. Description: Inhibition of human cathepsin L.
Target sequence in this assay (P07711 whole entry): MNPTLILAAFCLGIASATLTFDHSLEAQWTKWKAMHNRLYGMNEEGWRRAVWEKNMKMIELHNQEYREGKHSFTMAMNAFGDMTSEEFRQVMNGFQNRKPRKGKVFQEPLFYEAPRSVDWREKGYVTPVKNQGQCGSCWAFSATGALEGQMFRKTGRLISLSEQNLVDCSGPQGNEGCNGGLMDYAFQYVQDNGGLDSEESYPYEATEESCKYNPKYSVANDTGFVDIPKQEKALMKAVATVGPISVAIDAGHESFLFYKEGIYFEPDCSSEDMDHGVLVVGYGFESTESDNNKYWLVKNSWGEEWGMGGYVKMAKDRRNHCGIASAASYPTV
The target of data set [13] is T1, Cathepsin B. Description: Inhibition of human cathepsin B.
Data set [14] has as its target T2, Cathepsin S. Description: Inhibition of human cathepsin S. In short, it runs like this: as §3
Target sequence in this assay (P25774 whole entry): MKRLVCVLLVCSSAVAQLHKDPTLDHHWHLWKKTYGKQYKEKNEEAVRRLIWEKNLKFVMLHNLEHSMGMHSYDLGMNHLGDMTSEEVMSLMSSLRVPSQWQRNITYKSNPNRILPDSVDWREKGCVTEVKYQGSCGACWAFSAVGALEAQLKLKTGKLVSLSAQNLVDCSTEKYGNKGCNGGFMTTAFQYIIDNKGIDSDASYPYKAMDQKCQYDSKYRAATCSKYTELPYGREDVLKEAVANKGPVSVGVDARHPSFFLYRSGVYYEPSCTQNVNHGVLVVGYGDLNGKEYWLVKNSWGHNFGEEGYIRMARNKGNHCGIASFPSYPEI
The nature of data set [15]: Glutathione reactivity at pH 7.4 assessed as compound recovery measured after 24 hrs by LC-MS/MS method. Particulars: glutathione solution, read-out: Activity. Type of data set: physicochemical.
Data set [16] in a line: Stability of the compound in presence of glutathione by LC-MS/MS method. Type of data set: physicochemical.
A short description of data set [17]: Selectivity ratio, ratio of IC50 for inhibition of human cathepsin S to IC50 for inhibition of SARS-CoV-2 3CL protease.
Data set [18] can be described thus: Selectivity ratio, ratio of IC50 for inhibition of human cathepsin L to IC50 for inhibition of SARS-CoV-2 3CL protease.
Data set [19] has as its target Replicase polyprotein 1ab (Severe acute respiratory syndrome coronavirus 2) (UniProt P0DTD1). Description: Reversible inhibition of SARS-CoV-2 3CL protease assessed as enzyme recovery measured after 4 hrs by dialysis method relative to control. Further details: scale not given: the % may be the effect or the level left. In a few lines:
(§4)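 SARS-CoV-2 3CLpro (final 2 μM) was preincubated with 20 μM inhibitor for 30 min at room temperature. Activity was compared with apo-enzyme dialysed under identical conditions.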

Data set [20] has the same target. Description: Reversible inhibition of SARS-CoV-2 3CL protease assessed as enzyme recovery measured after 3 days by dialysis method relative to control. The note with it: time 3.0 day. Details: scale not given: the % may be the effect or the level left. In short, it runs like this:
as §4

Data set [21] can be described thus: Inhibition of Enterovirus 71 3Cpro.

pEC50, pIC50: −log10 of the molar value. Where only a bound is given, the exact number is not on record here.

Regarding `COc1cc(Cl)cc2[nH]c(C(=O)N[C@@H](CC(C)(C)C)C(=O)N[C@H](C#N)C[C@@H]3CCCNC3=O)cc12`, the pEC50 in the data set on SARS-CoV-2 [1] was 5.82; with SARS-CoV-2 [2], 6.68. The CC50 in data set [3], in data set [4], in data set [5] and in data set [6] was greater than 200 µM each time. Moreover, the inhibition was less than 1% against Cathepsin B [7], 64% against Cathepsin S [8] and 18% on Procathepsin L [9].

`CC(C)C[C@H](NC(=O)c1cc2c(OC(F)(F)F)cccc2[nH]1)C(=O)N[C@H](C#N)C[C@@H]1CCCNC1=O`: the pIC50 in [10] is 7.86. For the same compound, the values for the pEC50 in the data set with SARS-CoV-2 [1] and in the data set on SARS-CoV-2 [2] were 5.59 and 6.46, respectively. For the same compound, the CC50 in [3] was greater than 100 µM; in data set [4], 90 µM; in data set [5], greater than 100 µM; in [6], 90 µM. Also, the figures for the inhibition against Cathepsin B [7], at Cathepsin S [8] and on Procathepsin L [9] were less than 1%, 67% and 8%, respectively.

As for `CC(C)C[C@H](NC(=O)c1cc2c3c(ccc2[nH]1)CCO3)C(=O)N[C@H](C#N)C[C@@H]1CCCNC1=O`, the negative-log EC50 (pEC50) with SARS-CoV-2 [1] was less than 5.00. Besides, the cytotoxic concentration (CC50) in data set [3], in [4], in [5] and in data set [6] was greater than 200 µM throughout. The inhibition was less than 1% against Cathepsin B [7], 67% on Cathepsin S [8] and 10% against Procathepsin L [9].

`COc1cccc2[nH]c(C(=O)N[C@@H](CC(C)C)C(=O)N[C@H](C#N)C[C@@H]3CCCNC3=O)cc12`: the Ratio IC50 in data set [11] amounted to 2420; in data set [17] it was 189; in data set [18] it was 48. Also, the pEC50 with SARS-CoV-2 [1] was 5.57; in the data set with SARS-CoV-2 [2], 6.64. For the same compound, the CC50 in [3], in data set [4], in data set [5] and in data set [6] was greater than 200 µM each time. Moreover, the pIC50 against Procathepsin L [12] was 6.19; against Cathepsin B [13], 4.49; on Cathepsin S [14] it was 5.60. In addition, the inhibition against Cathepsin B [7] is less than 1%; against Cathepsin S [8], 73%; against Procathepsin L [9], 22%. The remaining at 24 h in [15] was no less than 90%. Besides, the Stability entry in data set [16] is reported as “Stable”. In addition, the figures for the Activity in data set [19] and in data set [20] were 10% and 45%, respectively.

As for `CCOc1cccc2[nH]c(C(=O)N[C@@H](CC(C)C)C(=O)N[C@H](C#N)C[C@@H]3CCCNC3=O)cc12`, the pEC50 is 5.32 with SARS-CoV-2 [1] and 6.92 in the data set on SARS-CoV-2 [2]. For the same compound, the CC50 in [3], in data set [4], in [5] and in [6] was greater than 200 µM each time. For the same compound, the figures for the inhibition at Cathepsin B [7], against Cathepsin S [8] and on Procathepsin L [9] were less than 1%, 74% and less than 1%, respectively.

Turning to `COc1cccc2[nH]c(C(=O)N[C@@H](CC(C)C)C(=O)N[C@H](C#N)C[C@@H]3CCNC3=O)cc12`, the pEC50 in the data set on SARS-CoV-2 [1] is less than 5.30. In addition, the CC50 in data set [3], in data set [4], in data set [5] and in data set [6] was greater than 200 µM throughout. The pIC50 on Procathepsin L [12] was 5.84; against Cathepsin B [13], 4.55; on Cathepsin S [14], 6.15. The inhibition against Cathepsin B [7] was less than 1%; against Cathepsin S [8], 78%; against Procathepsin L [9], 15%.

As for `COc1cccc2[nH]c(C(=O)N[C@@H](CC(C)C)C(=O)N[C@@H](C[C@@H]3CCCNC3=O)C(=O)CO)cc12`, the CC50 in [3], in [4], in [5] and in data set [6] was greater than 200 µM throughout.

`CC(C)C[C@H](NC(=O)[C@@H](NC(=O)[C@H](C)NC(=O)OCc1ccccc1)C(C)C)C(=O)N[C@H](C#N)CCC(N)=O` showed a pIC50 in data set [10] of 5.34.

In turn, `Cc1cc(C(=O)N[C@@H](Cc2ccc(F)cc2)C(=O)N[C@H](C#N)C[C@@H]2CCCNC2=O)no1` showed a pIC50 in data set [21] of 4.83.

On to `CC(C)C[C@H](NC(=O)OCc1ccccc1)C(=O)N[C@@H](C[C@@H]1CCNC1=O)C(O)S(=O)(=O)O` (some centres not stated), for which the CC50 in [3], in data set [4], in data set [5] and in data set [6] was greater than 200 µM each time. Also, the pIC50 against Procathepsin L [12] is 9.60; against Cathepsin B [13], 5.85; against Cathepsin S [14], 7.64. Besides, the inhibition is 53% at Cathepsin B [7], 99% at Cathepsin S [8] and 100% at Procathepsin L [9].

`COc1cc(Cl)cc2[nH]c(C(=O)N[C@@H](CC(C)C)C(=O)N[C@H](C#N)C[C@@H]3CCCNC3=O)cc12`: the values for the pEC50 in the data set on SARS-CoV-2 [1] and with SARS-CoV-2 [2] were 5.66 and 6.63, respectively. The CC50 in data set [3], in data set [4], in data set [5] and in [6] was greater than 200 µM each time. Moreover, the pIC50 at Procathepsin L [12] was 6.33; on Cathepsin B [13] it was 4.74; against Cathepsin S [14], 6.40. In addition, the inhibition against Cathepsin B [7] was less than 1%; at Cathepsin S [8], 72%; at Procathepsin L [9] it was 37%.

Turning to `COc1cccc2[nH]c(C(=O)N[C@@H](CC(C)C)C(=O)N[C@H](C=O)C[C@@H]3CCNC3=O)cc12`, the CC50 in data set [3], in data set [4], in data set [5] and in data set [6] was greater than 200 µM throughout. In addition, the negative logarithm of the IC50 (pIC50) was 6.55 on Procathepsin L [12], 5.70 at Cathepsin B [13] and 7.40 against Cathepsin S [14]. For the same compound, the inhibition against Procathepsin L [9] was 53%.
